Here are results for 44 compounds from PubChem BioAssay AID685 (PCMD, 2007).

The campaign covered roughly 30,000 compounds. About 80 (0.3%) were called active.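 Rule for the calls: active = mutant and wild-type yeast strains alike exhibit over 30% growth inhibition; inconclusive = a strain exceeds 50% while the second remains under 30%; inactive = the rest.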 The sample as a whole holds a higher share of actives than the screen did.

This assay is described as follows: S. cerevisiae growth inhibition, turbidity – wild-type and eIF2Bepsilon R284H mutant, A595, cytotoxicity control for eIF2B function restoration project, primary screen (AID 685).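 Note: 0% = untreated cell controls and 100% = YPD media blanks without cells.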 To be noted: 16 h, stronger effect = higher value, screened at 25 µM (by protocol). The method in brief:
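system = S. cerevisiae wild-type or eIF2Bepsilon-R284H mutant strain | buffer or medium = YPD medium | dosing = one dose, 25 µM compound, 0.2% DMSO | schedule = 16 h at 30 °C | measured by = A595 turbidity | evaluation = growth inhibition (%) versus cell controls and blanks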

[1] abbreviates: S. cerevisiae eIF2Bepsilon-R284H mutant growth.

Take `CCCc1nc(NCc2ccc3c(c2)OCO3)c2nnn(Cc3ccccc3Cl)c2n1`: the growth inhibition is -4.84% under setting [1] and -14.3% (inactive) (S. cerevisiae wild-type growth).
The like results for `CCOC(=O)C1=C(C)NC(SC)=NC1c1ccccc1` (stereo not drawn) were, in that order, -3.45% and -15.1% (inactive).
As to `O=C(C1CCC(C(=O)N2CCCC2)CC1)N1CCCC1` (stereo not drawn), the growth inhibition under setting [1] stood at -12.9% and the growth inhibition (S. cerevisiae wild-type growth) was -0.38% (inactive).
On to `COC(=O)C1CCN(CC(N)=O)CC1`, for which the growth inhibition under setting [1] is 17.5% and the growth inhibition (S. cerevisiae wild-type growth) was 20.8% (inactive).
The corresponding values for `CC(C)C[C@@H](N)c1nnc(SCC(=O)c2ccc(Cl)cc2)o1` are -4.76% and -22.1% (inactive).
The like results for `CCc1ccc(NC(=O)CN2C(=O)CSC2=O)cc1` were, in that order, -8.82% and 5% (inactive).
Consider `CCCCCCNC(=O)CSc1nccn1Cc1ccccc1`, for which the growth inhibition is, setting by setting: under setting [1], 11.1%; (S. cerevisiae wild-type growth) 20.4% (inactive).
As for `CC(=NCc1ccco1)c1c(C(F)(F)F)[nH]n(-c2nc3ccccc3s2)c1=O`, the growth inhibition is, setting by setting: under setting [1], 7.61%; (S. cerevisiae wild-type growth) 34.2% (inactive).
The corresponding values for `CCOC(=O)CSc1nc2ccc(C)cc2[nH]1` are 0% and -5.43% (inactive).
Take `C=CCc1ccc(OCCOc2cccc(/C=N/n3cnnc3)c2)c(OC)c1`: the growth inhibition is, setting by setting: under setting [1], -40.9%; (S. cerevisiae wild-type growth) 5% (inactive).
The like results for `CCCCSc1[nH]c(=O)c(C(=O)OCC)cc1C#N` were, in that order, 5% and 2.76% (inactive).
The corresponding values for `CCOC(=O)c1cc2c(ccn2C)n1CC(=O)N1CCC(C)CC1` are 4.55% and -20.7% (inactive).
The corresponding values for `CN=C1SC(CC(=O)Nc2ccc(C(=O)O)cc2)C(=O)N1C` (stereo not drawn) are 10.3% and 13.1% (inactive).
Take `C=C(C)CSc1nnc(-c2ccc(C)cc2)n1N`: the growth inhibition runs as follows: under setting [1], 10.3%; (S. cerevisiae wild-type growth) -3.2% (inactive).
The corresponding values for `COC(=O)C1C(=O)NCC1c1ccc(OC)cc1` (stereo not drawn) are 10.3% and 14.6% (inactive).
The like results for `COc1cccc(OCc2cc(/C=N/NC(=O)c3nc(Cl)c(Cl)c(N)c3Cl)ccc2OC)c1` were, in that order, -17.9% and -14.8% (inactive).
In the case of `COc1ccc(CN(Cc2ccco2)S(=O)(=O)c2ccc(S(=O)(=O)N3CCCC3)cc2)cc1`, the growth inhibition runs as follows: under setting [1], -2.56%; (S. cerevisiae wild-type growth) 16.6% (inactive).
The corresponding values for `CCC(O)CNc1nc(-n2nc(C)cc2C)nc2sc3c(c12)CC(C)(C)OC3` (stereo not drawn) are -4.55% and 4.83% (inactive).
The like results for `Cc1ccc(CNC(=O)COc2ccc(S(=O)(=O)NC(C)C)cc2)cc1` were, in that order, 11.6% and 20.3% (inactive).
The corresponding values for `O=C(NCC1CCC(C(=O)O)CC1)OCc1ccccc1` (stereo not drawn) are 0% and -12.5% (inactive).
As to `Cc1[nH][nH]c(=O)c1C(c1ccc(-c2ccc(Cl)cc2)o1)c1c(C)[nH][nH]c1=O`, the growth inhibition by setting is: under setting [1], 63%; (S. cerevisiae wild-type growth) 75.8% (active).
The like results for `CCOc1ccc(S(=O)(=O)Nc2ccc(S(=O)(=O)Nc3cc(OC)ccc3OC)cc2)cc1` were, in that order, 6.38% and 5.67% (inactive).
The corresponding values for `COc1ccc(C)cc1S(=O)(=O)NCCc1ccccc1` are 12.9% and 4.64% (inactive).
For the compound `CCc1cc(Br)ccc1NC(=O)C1CCCO1` (stereo not drawn), the growth inhibition by setting is: under setting [1], 18.5%; (S. cerevisiae wild-type growth) -7.78% (inactive).
The like results for `COc1ccc(NC(=O)Cn2c(=O)n(Cc3ccco3)c(=O)c3ccccc32)cc1` were, in that order, -12.8% and -47.3% (inactive).
The like results for `CS(=O)(=O)N1CCN(c2cccc(Cl)n2)CC1` were, in that order, 18.9% and -6.15% (inactive).
In the case of `O=C(CCc1ccccc1)NCc1cccnc1`, the growth inhibition by setting is: under setting [1], 4.55%; (S. cerevisiae wild-type growth) -12.1% (inactive).
The like results for `Cc1ccc(-n2ccc(=O)c(C(=O)O)n2)cc1` were, in that order, 18.9% and 4.62% (inactive).
The corresponding values for `CS(=O)(=O)Nc1ccc(C(=O)N2CCCC2)cc1` are 11.6% and 38.3% (inactive).
The like results for `Cc1nnc(SCC(=O)Nc2ncc3c(n2)CC(C)(C)CC3=O)s1` were, in that order, 10.3% and 35% (inactive).
On to `OC(C#CCN1CCOCC1)(c1ccccc1)C1CCCCC1` (stereo not drawn), for which the growth inhibition reads like this: under setting [1], 7.89%; (S. cerevisiae wild-type growth) 34.3% (inactive).
The like results for `CCOC(=O)C1=C(CSc2nccn2C)NC(=O)NC1c1ccc(OC)cc1` (stereo not drawn) were, in that order, 5.26% and 17.1% (inactive).
The like results for `CC1(C)NC(=O)N(CCCCSc2ccc(Cl)cc2)C1=O` were, in that order, 15.6% and 21.2% (inactive).
The like results for `COC(=O)COc1ccc(S(=O)(=O)N2CCOCC2)cc1` were, in that order, 0% and -24.2% (inactive).
With `COc1cc(C)c(C(C)C)cc1S(=O)(=O)n1ccnc1`, the growth inhibition reads like this: under setting [1], -20%; (S. cerevisiae wild-type growth) -17% (inactive).
For `FC(F)(F)c1nnc2ccc(N3CCN(c4ccccc4)CC3)nn12`, the growth inhibition by setting is: under setting [1], 9.68%; (S. cerevisiae wild-type growth) 11.8% (inactive).
Consider `Cc1cc(=O)[nH]c(SCc2cccc(F)c2)n1`, for which the growth inhibition runs as follows: under setting [1], 0%; (S. cerevisiae wild-type growth) 10.8% (inactive).
The corresponding values for `O=C(c1ccc(Cl)c(Cl)c1)N1CCCC1` are 8.89% and 28.3% (inactive).
The corresponding values for `Cn1c(N)c(C(=O)COC(=O)C23CC4CC(CC(C4)C2)C3)c(=O)n(C)c1=O` are 11.6% and 6.55% (inactive).
For the compound `CCn1cc(C(=O)NCC2CCCO2)c(=O)c2cc(S(=O)(=O)N3CCCCC3)ccc21` (stereo not drawn), the growth inhibition under setting [1] was -11.1% and the growth inhibition (S. cerevisiae wild-type growth) was 6.79% (inactive).
The corresponding values for `C=CCn1c(SCc2c(C(=O)OC)sc(N)c2C(=O)OC)nnc1-c1ccc(Cl)cc1` are 6.98% and -10.3% (inactive).
The like results for `Cc1cc(C)c2nc(NC(=O)C3CCCO3)sc2c1` (stereo not drawn) were, in that order, 28.2% and 10.3% (inactive).
For the compound `Nc1nc(SCc2ccccc2Cl)n[nH]1`, the growth inhibition is, setting by setting: under setting [1], 16.2%; (S. cerevisiae wild-type growth) -0.77% (inactive).
Turning to `O=C(CSc1n[nH]c(-c2cccnc2)n1)Nc1ccnc2ccccc12`, the growth inhibition was 7.69% under setting [1] and 1% (inactive) (S. cerevisiae wild-type growth).
